The record followed here is the array DNA melting data of Ke et al. (doi:10.1101/2024.01.08.574731).

The nature of data set [1]: folding enthalpy; higher = less favourable; fluorescence melt of hairpins on a sequencing array, two-state fit. Particulars: sodium 0.088 M. The method in brief: (§1)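 With Cy3 and quencher oligos annealed, library hairpins on a sequenced MiSeq flow cell were imaged for Cy3 fluorescence in 50 mM Na-HEPES pH 8.0, 25 mM NaCl, in 2.5 °C steps up to 60 °C. Melting temperature and folding enthalpy were derived from bootstrapped two-state fits of signals normalised to pre-quench Cy3 and to control constructs. Four replicates were combined by inverse variance, with fitted temperatures raised by 9.35 °C to match UV melts.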

A short description of data set [2]: melting temperature; fluorescence melt of hairpins on a sequencing array, two-state fit, raised by 9.35 °C to match UV melts. The following applies: sodium 0.088 M. The method in brief: as §1

For the sequence GATCAAGCGGTTGATC ((((((....)))))), the folding enthalpy in data set [1] was -38.1 kcal/mol. Also, in data set [2], the Tm was 46.5 °C.

As to GCATCGGGAAACCGGTGC (((.(((....))).))), in data set [1], the folding enthalpy was -44.5 kcal/mol. The Tm in data set [2] amounted to 59.1 °C.

In the case of GCGCCGCGAAAGCTGTGC ((.(.((....)).).)), the folding enthalpy in data set [1] was -20.4 kcal/mol. For the same sequence, in data set [2], the Tm was 53.9 °C.

As to GTCGATGCGAAAGCAGAC (((..(((....)))))), the folding enthalpy in data set [1] was -16.1 kcal/mol. In addition, the Tm in data set [2] stood at 46 °C.

Consider CGTGCGGAAACGCACACG ((((((....)))..))), for which the folding enthalpy in data set [1] is -8.09 kcal/mol. Moreover, the Tm in data set [2] was determined as 43.9 °C.

As to GATCTTTACAAAGATC ((((((....)))))), the folding enthalpy in data set [1] is -33.8 kcal/mol. Further, the Tm in data set [2] was 46.5 °C.

As to GCGCTAGGAAACTAACGC (((.(((....))).))), in data set [1], the folding enthalpy was -29.9 kcal/mol. In addition, the Tm in data set [2] stood at 45.5 °C.

Regarding GATCCAGACCTGGATC ((((((....)))))), the folding enthalpy in data set [1] was -44.8 kcal/mol. Besides, the Tm in data set [2] stood at 54.6 °C.

With GGTATCGAAAGATAGACC ((((((....)))..))), the folding enthalpy in data set [1] was -17 kcal/mol. The Tm in data set [2] stood at 30.6 °C.

On to GTATGTCGAAAGACCTAC (((.(((....))).))), for which the folding enthalpy in data set [1] was -19.2 kcal/mol. In data set [2], the Tm came to 39.6 °C.

Take GTCGCAGCGAAAGCTGAC (((..(((....)))))): the folding enthalpy in data set [1] is -9.2 kcal/mol. In data set [2], the Tm turned out to be 37.1 °C.

On to GGAACCGCGAAAGCGTCC (((..(((....)))))), for which the folding enthalpy in data set [1] was -7.7 kcal/mol. The Tm in data set [2] was 26.3 °C.

Turning to GGCTTCGAAAGAATGCC ((((((....))).))), the folding enthalpy in data set [1] is -27.9 kcal/mol. For the same sequence, the Tm in data set [2] came out at 50.7 °C.

For GGACAATCGAAAGATTCC (((..(((....)))))), in data set [1], the folding enthalpy is -8.86 kcal/mol. Besides, the Tm in data set [2] came out at 27.5 °C.

Regarding GGCATAGGAAACTGTGCC ((((.((....)).)))), the folding enthalpy in data set [1] is -45.3 kcal/mol. For the same sequence, in data set [2], the Tm is 53.7 °C.

Consider GCCAGGCGAAAGCGTCGC ((.(.((....)).).)), for which the folding enthalpy in data set [1] is -8.31 kcal/mol. Moreover, the Tm in data set [2] was determined as 40.7 °C.

As to GATCCAGAGTTGGATC ((((((....)))))), the folding enthalpy in data set [1] was -39.8 kcal/mol. Further, in data set [2], the Tm was 49.2 °C.

For GCATGCGAAAGCATATGC ((((((....)))..))), the folding enthalpy in data set [1] was -20.1 kcal/mol. In addition, the Tm in data set [2] stood at 50.1 °C.

For the sequence GGTGCTCGAAAGAGGACC (((.(((....))).))), in data set [1], the folding enthalpy is -47.6 kcal/mol. For the same sequence, in data set [2], the Tm came to 59.7 °C.

For the sequence GTCTCCGAAAGGATGAC ((((((....))).))), the folding enthalpy in data set [1] was -25.6 kcal/mol. In addition, the Tm in data set [2] worked out at 48.5 °C.

Consider GTTCTCGAAAGAGGCAAC ((((((....)))..))), for which the folding enthalpy in data set [1] is -9.31 kcal/mol. In data set [2], the Tm turned out to be 26.6 °C.

On to GTAAACCGAAAGGTCTAC (((.(((....))).))), for which the folding enthalpy in data set [1] was -19.2 kcal/mol. Besides, the Tm in data set [2] stood at 35.6 °C.

As for GATCAAAGTTTTGATC ((((((....)))))), the folding enthalpy in data set [1] is -29.2 kcal/mol. The Tm in data set [2] was determined as 46.1 °C.

GTCTACTCGAAAGAGGAC (((..(((....)))))): in data set [1], the folding enthalpy was -14.4 kcal/mol. In addition, the Tm in data set [2] was 32.1 °C.

In the case of GCTTCAGGAAACCGAAGC (((((.(....).))))), in data set [1], the folding enthalpy is -35.9 kcal/mol. For the same sequence, the Tm in data set [2] worked out at 46.3 °C.

For GGTAGGACGAAAGTCACC (((..(((....)))))), the folding enthalpy in data set [1] was -15.5 kcal/mol. Besides, in data set [2], the Tm amounted to 35.8 °C.

Turning to GGAAGCCCGAAAGGGTCC (((..(((....)))))), the folding enthalpy in data set [1] is -10.8 kcal/mol. In data set [2], the Tm came to 35.4 °C.

In the case of CGCACGGAAACGTTGGCG ((((((....)))..))), the folding enthalpy in data set [1] is -37.8 kcal/mol. The Tm in data set [2] is 45.4 °C.

As for GCCCTGGGAAACCAGGAC (.(((((....))))).), in data set [1], the folding enthalpy was -13.7 kcal/mol. Besides, the Tm in data set [2] was 48.6 °C.

For GATCCTTTAAGGATC ((((((...)))))), in data set [1], the folding enthalpy was -33.1 kcal/mol. Further, the Tm in data set [2] was determined as 55.6 °C.
